Assay [1] has as its system Mus musculus. The assay is described as follows: Antiinflammatory activity in mouse model of xylene-induced ear swelling assessed as inhibition of swelling by measuring weight of the ear at 100 mg/kg, ig pretreated for 90 mins followed by xylene challenge and measured after 30 mins relative to control. The settings on record: po, 2 h, time 120 min. In kind it is functional. Put shortly: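 Xylene ear swelling in mice. Test compounds 100 mg/kg i.g., naproxen 150 mg/kg i.g., all suspended in 0.5% CMC-Na; vehicle group got CMC-Na alone. 90 min after dosing, 25 ul xylene applied to both surfaces of right ear; left ear unstimulated. Killed 30 min later; 8 mm punches from both ears weighed; swelling taken against left ear weight.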

For assay [2], the system named is Mus musculus. Description: Analgesic activity in mouse model of acetic-acid-induced writhing assessed as inhibition of writhing numbers at 70 mg/kg, po pretreated with compound followed by acetic acid challenge and measured after 30 mins relative to control. The note with it: 0.5 h. In kind it is functional. The method in brief: (§1)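 Acetic acid writhing in mice. Oral dosing (70 mg/kg test compounds or limonin; 200 mg/kg aspirin); vehicle controls got 0.5% CMC-Na. 30 min later 0.6% acetic acid, 10 ml/kg i.p. Each animal held in its own box and observed for 15 min; writhing and stretching counted; result as percent change from vehicle writhing controls.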
(In general: Writhing tests count abdominal constrictions after an irritant is injected.)

Assay [3] is filed under the species Mus musculus. The assay is described as follows: animal or person. The settings on record: po, 2 h, read-out: INH.
In assay [4] the test system is Mus musculus. Description: Analgesic activity in mouse model of acetic-acid-induced writhing assessed as inhibition of writhing numbers at 200 mg/kg, po pretreated with compound followed by acetic acid challenge and measured after 30 mins relative to control. The assay is classed as functional. The note with it: 0.5 h. Put shortly:
as §1

The subject of assay [5] is Mus musculus. Description: Antiinflammatory activity in ICR mouse model of carrageenan-induced paw edema assessed as paw edema inhibition rate at 22 mg/kg, po pretreated with compound followed by carrageenan challenge and measured after 4 hrs post-treatment by dial thickness gage. The assay is classed as functional. Put shortly:
(§2)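 ICR male mice, 8 per group, randomized, acclimated at least one week, 12 h light/dark, 22 ± 1 °C. Dosed intragastrically at 25, 50 or 100 mg/kg; indomethacin 22 mg/kg i.g. as reference; olive oil as vehicle. 30 min later, 1% fresh carrageenan in saline injected subplantar into right hind paw. Paw thickness read by dial gauge before injection and at 1, 2, 3 and 4 h; percent increase over pre-injection value.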
(The carrageenan paw model is a standard test of acute inflammation.)

For assay [6], the system named is Mus musculus. Description: Antiinflammatory activity in ICR mouse model of carrageenan-induced paw edema assessed as paw edema inhibition rate at 22 mg/kg, po pretreated with compound followed by carrageenan challenge and measured after 3 hrs post-treatment by dial thickness gage. The assay is classed as functional. The method in brief:
as §2

In assay [7] the test system is Mus musculus. The assay is described as follows: Antiinflammatory activity in ICR mouse model of carrageenan-induced paw edema assessed as paw edema inhibition rate at 22 mg/kg, po pretreated with compound followed by carrageenan challenge and measured after 2 hrs post-treatment by dial thickness gage. In kind it is functional. Put shortly:
as §2

Assay [8] has as its system Mus musculus. Description: Antiinflammatory activity in ICR mouse model of carrageenan-induced paw edema assessed as paw edema inhibition rate at 22 mg/kg, po pretreated with compound followed by carrageenan challenge and measured after 1 hr post-treatment by dial thickness gage. The assay is classed as functional. The method in brief: as §2

Turning to `CC1(C)OC(CCNCCc2ccc(F)cc2)C2(CO)[C@H]3CC[C@]4(C)C(=CC(=O)O[C@H]4c4ccoc4)[C@]3(C)C(=O)C[C@@H]12` (stereo partly specified), the inhibition in vivo at 100 mg/kg in the assay with Mus musculus [1] is 30%. Besides, the inhibition in vivo at 70 mg/kg in the assay with Mus musculus [2] was determined as 30.1%.
Turning to `COc1ccc2cc([C@H](C)C(=O)O)ccc2c1` [NAPROXEN], the inhibition in vivo at 150 mg/kg in the assay filed under Mus musculus [3] is 25%.
As to `CC1(C)OC(CCNCc2ccc(F)cc2)C2(CO)[C@H]3CC[C@]4(C)C(=CC(=O)O[C@H]4c4ccoc4)[C@]3(C)C(=O)C[C@@H]12` (stereo partly specified), the inhibition in vivo at 100 mg/kg with Mus musculus [1] was found to be 29.5%. In addition, the inhibition in vivo at 70 mg/kg with Mus musculus [2] is 37%.
Turning to `CC(=O)Oc1ccccc1C(=O)O` [ASPIRIN], in the assay with Mus musculus [4], the inhibition in vivo at 200 mg/kg turned out to be 51.5%.
As for `COc1ccc2c(c1)c(CC(=O)O)c(C)n2C(=O)c1ccc(Cl)cc1` [INDOMETHACIN], the inhibition in vivo at 22 mg/kg with Mus musculus [5] was 64.8%; in the assay on Mus musculus [6], 64.9%; with Mus musculus [7], 60%; in the assay with Mus musculus [8] it was 47.5%.
Consider `COc1ccc(CNCCC2OC(C)(C)[C@@H]3CC(=O)[C@@]4(C)C5=CC(=O)O[C@@H](c6ccoc6)[C@]5(C)CC[C@@H]4C23CO)cc1` (stereo partly specified), for which, in the assay on Mus musculus [1], the inhibition in vivo at 100 mg/kg amounted to 24.8%. The inhibition in vivo at 70 mg/kg with Mus musculus [2] was found to be 29.7%.
Taken in the same sequence, the figures for `COc1ccc(CCNCCC2OC(C)(C)[C@@H]3CC(=O)[C@]4(C)[C@H](CC[C@@]5(C)[C@H](c6ccoc6)OC(=O)[C@H]6O[C@]654)C23CO)cc1OC` (stereo partly specified) were 26.7% and 11.2%.
Taken in the same sequence, the figures for `COc1ccc(CCNCCC2OC(C)(C)[C@@H]3CC(=O)[C@@]4(C)C5=CC(=O)O[C@@H](c6ccoc6)[C@]5(C)CC[C@@H]4C23CO)cc1OC` (stereo partly specified) were 37.9% and 52.6%.

Source of the values: ChEMBL document CHEMBL4699426, “A practical synthesis of amino limonin/deoxylimonin derivatives as effective mitigators against inflammation and nociception” (2020).
